OXTR agonist: human OXTR agonists, primary screen, fluorescence, CHO-OTR cells, Fluo-8 calcium | 0.32% of 320,000 active | activation, % at 3 µM | Fluo-8 calcium fluorescence; normalized: DMSO 0%, oxytocin 100%;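 active = activation above the mean of all tested compounds plus 3 SD, cutoff set per screening run, cut at about 20% in these data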;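 also: peak over basal fluorescence ratio from a 100 s FLIPR kinetic read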
V1aR counter: agonists of human V1a receptor, primary screen, counter-screen for OXTR agonist project, fluorescence, CHO-V1R cells | Vasopressin V1a receptor (Homo sapiens), P37288 | Fluo-8 calcium fluorescence, agonist mode; 0% DMSO, 100% 3 nM vasopressin | activation, % at 3 µM | 0.25% of 320,000 active;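 active = activation above the mean activation of all tested compounds plus 3 SD, per screening run, cut at about 20% in these data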;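 also: signal is peak over basal fluorescence ratio across a 100 second FLIPR read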
Target sequence (P37288 whole entry, looked up): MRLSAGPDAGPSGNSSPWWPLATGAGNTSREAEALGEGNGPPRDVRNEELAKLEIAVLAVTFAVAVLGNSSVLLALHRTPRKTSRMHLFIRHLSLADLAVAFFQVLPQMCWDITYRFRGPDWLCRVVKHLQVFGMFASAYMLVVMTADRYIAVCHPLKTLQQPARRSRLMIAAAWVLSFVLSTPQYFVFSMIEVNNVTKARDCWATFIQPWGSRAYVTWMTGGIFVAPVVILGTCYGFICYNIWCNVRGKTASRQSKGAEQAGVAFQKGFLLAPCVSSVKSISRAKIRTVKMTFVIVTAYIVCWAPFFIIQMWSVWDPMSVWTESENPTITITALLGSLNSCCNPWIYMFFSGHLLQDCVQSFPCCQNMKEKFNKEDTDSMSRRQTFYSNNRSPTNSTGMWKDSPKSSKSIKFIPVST
TAAR1 antagonist: human TAAR1 antagonists, primary screen, Fluo-8 calcium fluorescence, CHO RD-HGA16 cells. antagonist. AID 624466, 2012. 1.5% of 360,000 active. inhibition, % at 3 µM;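 active = inhibition above a per-plate cutoff, the mean inhibition of test compounds on that plate plus 3 SD, cut at about 49% in these data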;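 also: 0% = DMSO plus EC80 beta-PEA response and 100% = DMSO alone without agonist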
Target sequence (Q96RJ0 whole entry, looked up): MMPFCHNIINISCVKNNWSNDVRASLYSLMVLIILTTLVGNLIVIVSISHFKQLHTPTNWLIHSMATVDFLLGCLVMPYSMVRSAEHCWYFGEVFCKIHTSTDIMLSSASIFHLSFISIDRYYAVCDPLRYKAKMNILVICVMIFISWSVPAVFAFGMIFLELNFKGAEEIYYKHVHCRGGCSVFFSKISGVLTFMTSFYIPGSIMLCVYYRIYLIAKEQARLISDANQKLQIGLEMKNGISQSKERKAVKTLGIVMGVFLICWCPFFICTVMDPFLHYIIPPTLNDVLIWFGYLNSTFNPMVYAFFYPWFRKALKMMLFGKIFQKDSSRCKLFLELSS
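Test system: CHO RD-HGA16 cells bearing hTAAR1 | Reagent: β-PEA, EC80 | Compound dosing: 3 µM, single point | Schedule: Dye loading 75 min at 37 °C, then 30 min room temperature | Signal: Calcium fluorescence with Fluo-8 | Evaluation: Percent inhibition of PEA-evoked calcium signal, max/basal emission ratio | Control set: DMSO-only wells and EC80 β-PEA-stimulated wells | Repeats: Singlicate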
OXTR potentiate: human OXTR potentiators, primary screen, fluorescence, CHO-OTR cells, Fluo-8 calcium. Oxytocin receptor (Homo sapiens), P30559. activation, % at 3 µM. Fluo-8 calcium fluorescence, potentiator mode; 0% = oxytocin EC15, 100% = EC100. 0.061% of 320,000 active. AID 2445, 2010;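 active = activation above that plate's cutoff, the mean activation of tested compounds plus 3 SD, cut at about 6.6% in these data, passing the limit was not always enough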;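 also: 100% uses oxytocin at 75 nM as the full agonist control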
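Assay system: CHO cell line stably expressing human OTR. Reagent: EC15 oxytocin agonist. Dosing: single dose, 3.0 µM nominal final compound concentration. Timing: compound 6 min at room temperature before oxytocin, 100 s read. Signal: kinetic Fluo-8 calcium fluorescence. Controls: oxytocin EC15 low and EC100 high.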
TAAR1 ag: human TAAR1 agonists, primary screen, Fluo-8 calcium fluorescence, CHO RD-HGA16 cells; Trace amine-associated receptor 1 (Homo sapiens), Q96RJ0; vehicle wells 0%, saturating PEA agonist 100%; activation, % at 3 µM; 0.99% of 360,000 active;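 active = activation above the mean activation of all test compounds in the run plus 3 SD, cut at about 38% in these data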
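System: CHO-derived RD-HGA16 cells with stable Gα16 and human TAAR1 / Times: 17-24 h plating, Fluo-8 75 min 37 °C, 30 min RT / Technique: calcium-sensitive Fluo-8 signal, excitation 470-495, emission 515-575 nm / Measure: % activation relative to PEA EC100 response / Benchmarks: DMSO and PEA EC100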
TAAR1 ag conf: human TAAR1 agonists, retest of hits, confirmation, Fluo-8 calcium fluorescence, CHO RD-HGA16 cells | shares compounds with TAAR1 ag | scaled: DMSO 0%, maximal phenethylamine 100% | activation, % at 3 µM | 82% of 2,400 active | AID 651783, 2012;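 active = activation above a cutoff set at the run's mean compound activation plus 3 SD, cut at about 39% in these data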
Ga16 nonsel ag: nonselective calcium mobilization agonists, CHO-Ga16 cells, counter-screen for hTAAR1 agonist project, cell-based, fluorescence, CHO-Ga16 parental line; shares compounds with TAAR1 ag; Fluo-8 calcium fluorescence; normalized to maximal ATP response, DMSO zero; activation, % at 3 µM; 50% of 2,400 active; AID 651787, 2012;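 active = activation above the run cutoff, the mean activation over all tested wells plus 3 SD, cut at about 12% in these data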;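 also: 0% = DMSO wells and 100% = maximal ATP response on the peak over basal ratio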
TAAR1 desens: TAAR1 desensitization by agonist hits, confirmation, counter-screen for TAAR1 agonist project, cell-based, fluorescence, tachyphylaxis; shares compounds with TAAR1 ag; CHO RD-HGA16 hTAAR1, Fluo-8 calcium, beta-PEA response inhibition; inhibition, % at 3 µM; 46% of 2,400 active;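 active = inhibition above the run cutoff, the mean inhibition of all test compounds plus 3 SD, cut at about 49% in these data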;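 also: beta-PEA stimulus applied at its EC80; loss of beta-PEA calcium signal after compound pretreatment read as receptor desensitization; 0% = DMSO with beta-PEA at EC80 and 100% = DMSO alone without agonist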
Ga16 antag count: inhibition of ATP-evoked calcium response in CHO-Ga16 cells, counter-screen for TAAR1 agonist project, cell-based, fluorescence; shares compounds with TAAR1 ag; CHO-Ga16 ATP-induced calcium, Fluo-8 fluorescence; inhibition, % at 3 µM; 39% of 2,400 active;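 active = inhibition above the plate's mean compound inhibition plus 3 SD, computed per plate, cut at about 22% in these data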;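 also: 0% = EC80 ATP with DMSO and 100% = DMSO wells without ATP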
An asterisk follows results filed as active; x = not tested or not shown; + = active, no number. Compounds with a hit are over-represented: about 2.3% of the library has one in this group of screens.

SMILES | OXTR agonist | V1aR counter | TAAR1 antagonist | OXTR potentiate | TAAR1 ag | TAAR1 ag conf | Ga16 nonsel ag | TAAR1 desens | Ga16 antag count
CCNc1ccc2noc3c2c1C(=O)c1ccccc1-3 | 109.9* | 77.7* | 89.5* | -10.8 | 318.5* | 113.8* | 127.2* | 65.8* | 65.7*
CCCCN1C(=O)C(CC(=O)NC2CCCC2)CC(C(=O)N2CCOCC2)=C1C (centres undefined) | x | x | -12.6 | x | 1.6 | x | x | x | x
COc1ccc(Nc2nc(N3CCCCC3)c3ccccc3n2)cc1 | 0.8 | 2.3 | 9.4 | -10.5 | 62.7* | 49.6* | 6.3 | 34.6 | 12.1
O=C(Cn1cnc([N+](=O)[O-])n1)N/N=C/c1ccccc1O | 1.2 | 0.8 | 3.8 | -1.2 | 52.9* | 68.6* | 4.9 | 24.2 | -0.8
CCN(Cc1ccncc1)Cc1c(O)ccc2ccccc12 | x | x | -7.3 | x | 53.2* | 54.6* | 1.6 | 20.7 | 6.5
O=C(NCCc1ccccc1)c1ccc(CS(=O)(=O)Cc2ccccc2F)o1 | 1.4 | 1.0 | 32.4 | -2.7 | 55.5* | 83.3* | 6.2 | 66.4* | 9.3
C[C@]12C(=O)N(c3ccc(Cl)cc3)C(=O)N1[C@H]1c3ccccc3OC[C@@H]1[C@H]2c1ccccc1 | 1.7 | 2.0 | x | 4.3 | x | x | x | x | x
O=C(Nc1cccnc1)c1ccc(CSc2ccc(Cl)cc2)o1 | x | x | 45.8 | x | 5.7 | x | x | x | x
COC(=O)[C@@]1(Cc2ccc(F)cc2)[C@H]2c3cc(C(=O)N(C)C)n(CCc4ccccn4)c3C[C@H]2CN1C(=O)c1ccccc1 | 11.7 | 5.4 | 2.1 | -3.6 | 35.8 | x | x | x | x
CCCC(=O)Nc1ccc(-c2nc3ncccc3o2)cc1 | x | x | 4.9 | x | 2.0 | x | x | x | x
Brc1ccc(C2C3=C(Nc4ncnn42)c2ccccc2OC3c2ccncc2)cc1 (centres undefined) | 1.6 | 3.8 | 19.4 | -4.2 | 43.0* | 11.9 | 5.6 | 2.9 | 13.0
CC(=C1SC(=S)NC1=O)c1ccc(Cl)c(O)c1 | x | x | 11.6 | x | 1.2 | x | x | x | x
CCC(C)(C)n1nnnc1C(c1ccc(O)cc1)N1CCc2ccccc2C1 (centres undefined) | -0.4 | 1.1 | 84.0* | -12.2 | 97.8* | 92.5* | 4.3 | 86.2* | 15.1
O=C(O)C1=C(C(=O)N2CCN(C(=O)c3ccco3)CC2)CCCC1 | 0.6 | 0.7 | 13.2 | -1.9 | 43.1* | 51.6* | 1.8 | 16.2 | 6.0
CCn1ncc(C2=NOC(C(=O)NCC(C)C)C2)c1C (centres undefined) | 1.6 | -0.6 | -10.9 | -10.2 | 4.9 | x | x | x | x
O=C(Nc1ccc(CSc2ccccc2)cc1)c1ccccc1 | 1.2 | -0.2 | 17.7 | 4.4 | 10.9 | x | x | x | x
CCOC(=O)c1c(C)[nH]c(C(=O)/C(C#N)=C/c2ccc(OC(F)F)c(OC)c2)c1C | 0.6 | 1.5 | -30.8 | -6.8 | 3.8 | x | x | x | x
CCOC(=O)Cc1csc(SCC(=O)NC2CCC(C)CC2)n1 (centres undefined) | -1.0 | 0.7 | -1.5 | -5.3 | -0.7 | x | x | x | x
O=C(NNC(=O)C12CC3CC(CC(C3)C1)C2)c1ccccc1[N+](=O)[O-] | 0.8 | 0.8 | -3.5 | -10.0 | -1.8 | x | x | x | x
FC(F)(F)c1cc(CO[C@@H]2CCCN[C@@H]2c2ccccc2)cc(C(F)(F)F)c1 | 10.8 | 7.8 | 15.3 | -7.3 | 69.8* | 36.9 | 29.1* | 7.6 | 4.1
CCn1ncc([N+](=O)[O-])c1C(=O)N1CCc2ccccc2C1 | 0.1 | -0.6 | -10.3 | -0.9 | 41.8* | 29.5 | -0.4 | -1.1 | 1.0
CC(=O)Nc1cccc(-c2cc(NC(C)=O)c3ncc(-c4ccc(F)cc4)n3c2)c1 | x | x | 44.4 | x | 7.0 | x | x | x | x
COc1ccc2cc(CN(CCc3ccccc3)Cc3nnnn3Cc3ccco3)c(=O)[nH]c2c1 | -0.2 | 0.2 | 49.2* | -18.8 | 79.9* | 45.9* | 8.1 | 48.7* | 26.6*
O=C(COc1ccc(S(=O)(=O)Nc2ccc(Cl)cc2)cc1)N1CCOCC1 | 19.1 | 18.9 | 29.5 | -16.1 | 56.6* | 55.7* | 31.1* | 14.8 | 16.5
CC(C)CNc1ncnc2c1ncn2[C@H]1CN(Cc2ccc(Cl)cc2)C[C@@H](CO)O1 | x | x | 5.0 | x | 0.2 | x | x | x | x
SMILES | OXTR agonist | V1aR counter | TAAR1 antagonist | OXTR potentiate | TAAR1 ag | TAAR1 ag conf | Ga16 nonsel ag | TAAR1 desens | Ga16 antag count
O=C(Cn1nnc2ccccc2c1=O)NCCc1ccc(Cl)cc1Cl | -0.4 | -0.6 | 44.8 | -5.8 | 54.2* | 6.1 | 1.3 | 1.8 | 8.9
O=Cc1ccc(F)c([B-](F)(F)F)c1 | x | x | -8.8 | x | 6.5 | x | x | x | x
CN1Cc2cccc3c2C(Cc2ccccc2S3)C1 (centres undefined) | -1.6 | -0.5 | -21.7 | 0.7 | 59.0* | 61.1* | 4.6 | 19.3 | 5.6
Nc1nonc1-n1nnc(C(=O)N/N=C/c2ccc3c(c2)OCO3)c1-c1ccccc1 | 10.2 | 6.2 | 6.9 | -10.0 | 75.2* | 44.6* | 26.3* | 15.9 | 10.8
CCCN(C(=O)COC(=O)c1nc2nccc(C)n2n1)C1CCS(=O)(=O)C1 (centres undefined) | x | x | -5.5 | x | 13.1 | x | x | x | x
COc1cccc(C(=O)CC(=O)C(=O)Nc2cccc([N+](=O)[O-])c2C)c1 | 0.4 | 0.7 | 12.0 | -20.8 | 59.7* | 120.5* | 74.9* | 77.4* | 40.7*
O=S1(=O)N[C@H](Cc2ccccc2)COc2cc(N3CCN(Cc4ccccc4F)CC3)ccc21 | x | x | -4.5 | x | 2.1 | x | x | x | x
